Here are results for two molecules from ChEMBL document CHEMBL1687917, “Increased bioavailability of tricin-amino acid derivatives via a prodrug approach” (J Med Chem, 2011).

Series [1] deals with Plasma. Briefly: Plasma concentration in Crl:CD (SD) rat at 100 mg/kg, po after 0.5 to 4 hrs. On the set-up: dose 100 mg/kg, route oral. The settings on record: in vivo. The format is ADME, organism-based. The method, boiled down: (§1)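 Tricin was suspended in 1% aqueous methylcellulose (10 mL kg^-1), sonicated and given as a single gavage dose of 100, 300 or 1000 mg kg^-1 to male and female Crl:CD (SD) rats. Tail blood was taken at 0, 0.5, 2 and 4 h, and plasma tricin was quantified by RP-HPLC; means ± SEMs, n = 3.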

Series [2] concerns Plasma. The experiment in a line: Plasma concentration in Crl:CD (SD) rat at 300 mg/kg, po after 0.5 to 4 hrs. In kind it is ADME, organism-based. On the set-up: dose 300 mg/kg, route oral. The settings on record: in vivo. The method, boiled down:
as §1

The test system of series [3] is Plasma. Briefly: Plasma concentration in Crl:CD (SD) rat at 1000 mg/kg, po after 0.5 to 4 hrs. The format is ADME, organism-based. Also on record: dose 1000 mg/kg, route oral. The settings on record: in vivo. The method in brief: as §1
Series [4] is described as follows: Cmax in Crl:CD (SD) rat at 300 mg/kg, po after 0.5 to 8 hrs by RP-HPLC. The format is ADME, organism-based. Also on record: dose 300 mg/kg, route oral. Particulars: in vivo. The method, boiled down: (§2)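 Male Crl:CD (SD) rats were given a single oral bolus of the prodrug by gavage at 100, 300 or 1000 mg kg^-1. Blood was drawn from the tail at 0, 0.5, 2, 4 and 8 h, and plasma was separated by centrifugation (6000 rpm, 10 min, 4 °C) and held at -25 °C for no more than 19 days. Released tricin was quantified. Two Cmax values were reported, with AUC over 0-8 h; means ± SEMs, n = 3.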

Series [5] in a line: Cmax in Crl:CD (SD) rat at 1000 mg/kg, po after 0.5 to 8 hrs by RP-HPLC. In kind it is ADME, organism-based. On the set-up: dose 1000 mg/kg, route oral. Particulars: in vivo. The method, boiled down:
as §2

A short description of series [6]: Stability of the compound in MDCK cell lysate assessed as half life. The format is ADME, cell-based, Canis lupus familiaris. Particulars: dog. The method, boiled down:
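Whole-cell lysate was prepared from 1.33 × 10⁶ MDCK cells with lysis buffer, and prodrugs were incubated with it. Half-life was taken as the time to 50% release of parent drug through carbamate hydrolysis by endogenous enzymes; means ± SEMs, n = 3.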

Series [7] can be described thus: Cmax in Crl:CD (SD) rat at 100 mg/kg, po after 0.5 to 8 hrs by RP-HPLC. In kind it is ADME, organism-based. The settings on record: in vivo. Also on record: dose 100 mg/kg, route oral. The method, boiled down: as §2
Series [8] can be described thus: AUC (0 to 8 hrs) in Crl:CD (SD) rat at 100 mg/kg, po after 0.5 to 8 hrs. The format is ADME, organism-based. Also on record: time < 8 hr, dose 100 mg/kg, route oral. Particulars: plasma. The method in brief: as §2
In series [9] the test system is Mus musculus. Briefly: Toxicity in Crlj:CD1 (ICR) mouse assessed as abnormal appearance at 300 mg/kg/day, po for 14 days. The format is organism-based. Particulars: in vivo, 336 h. Also on record: route oral.
Series [10] has as its system Mus musculus. The experiment in a line: Toxicity in Crlj:CD1 (ICR) mouse assessed as abnormal body weight at 300 mg/kg/day, po for 14 days. On the set-up: route oral. In kind it is organism-based. The settings on record: in vivo, 336 h.
Series [11] relates to Mus musculus. The experiment in a line: Toxicity in Crlj:CD1 (ICR) mouse assessed as abnormal food consumption at 300 mg/kg/day, po for 14 days. In kind it is organism-based. On the set-up: route oral. Particulars: in vivo, 336 h.
The test system of series [12] is Mus musculus. The experiment in a line: Toxicity in Crlj:CD1 (ICR) mouse assessed as abnormal hematology at 300 mg/kg/day, po for 14 days. The settings on record: in vivo, 336 h. The format is organism-based. Also on record: route oral.
Series [13] relates to Mus musculus. The experiment in a line: Toxicity in Crlj:CD1 (ICR) mouse assessed as abnormal blood chemistry at 300 mg/kg/day, po for 14 days. Also on record: route oral. The settings on record: in vivo, 336 h. The format is organism-based.
The subject of series [14] is Mus musculus. Briefly: Toxicity in Crlj:CD1 (ICR) mouse assessed as abnormal autopsy test at 300 mg/kg/day, po for 14 days. Particulars: in vivo, 336 h. Also on record: route oral. The format is organism-based.
Series [15] in a line: AUC (0 to 8 hrs) in Crl:CD (SD) rat at 300 mg/kg, po after 0.5 to 8 hrs. In kind it is ADME, organism-based. Also on record: time < 8 hr, dose 300 mg/kg, route oral. The settings on record: plasma. The method in brief:
as §2

Series [16] can be described thus: AUC (0 to 8 hrs) in Crl:CD (SD) rat at 1000 mg/kg, po after 0.5 to 8 hrs. In kind it is ADME, organism-based. Also on record: time < 8 hr, dose 1000 mg/kg, route oral. The settings on record: plasma. The method, boiled down: as §2

Each structure is given as a SMILES string.

For `COc1cc(-c2cc(=O)c3c(O)cc(O)cc3o2)cc(OC)c1O` [TRICIN], the Cp in series [1], in [2] and in series [3] was less than 60 ng/mL each time.
Take `COc1cc(-c2cc(=O)c3c(O)cc(O)cc3o2)cc(OC)c1OC(=O)N[C@@H](C)C(=O)N[C@@H](CCC(=O)O)C(=O)O`: the highest concentration (Cmax) was 2870 ng/mL in [4], 2880 ng/mL in [5] and 692 ng/mL in series [7]. Further, the half-life in [6] turned out to be 165 min. The AUC(0-t) at 8 h in [8] amounted to 10300 ng·h/mL; in [15] it was 15100 ng·h/mL; in series [16], 21500 ng·h/mL. For the same molecule, the Activity result in series [9], in [10], in [11], in series [12], in series [13] and in series [14] was “Non-toxic” each time.
